Consider 2 compounds from paper PMC5814546 (Clinical Pharmacokinetics, 2017).

Entries after “also recorded” stand apart in the source; their conditions may differ.

One data set has as its target T1, OAT3 (Homo sapiens, UniProt Q8TCC7).
T1 sequence (Q8TCC7 1-542): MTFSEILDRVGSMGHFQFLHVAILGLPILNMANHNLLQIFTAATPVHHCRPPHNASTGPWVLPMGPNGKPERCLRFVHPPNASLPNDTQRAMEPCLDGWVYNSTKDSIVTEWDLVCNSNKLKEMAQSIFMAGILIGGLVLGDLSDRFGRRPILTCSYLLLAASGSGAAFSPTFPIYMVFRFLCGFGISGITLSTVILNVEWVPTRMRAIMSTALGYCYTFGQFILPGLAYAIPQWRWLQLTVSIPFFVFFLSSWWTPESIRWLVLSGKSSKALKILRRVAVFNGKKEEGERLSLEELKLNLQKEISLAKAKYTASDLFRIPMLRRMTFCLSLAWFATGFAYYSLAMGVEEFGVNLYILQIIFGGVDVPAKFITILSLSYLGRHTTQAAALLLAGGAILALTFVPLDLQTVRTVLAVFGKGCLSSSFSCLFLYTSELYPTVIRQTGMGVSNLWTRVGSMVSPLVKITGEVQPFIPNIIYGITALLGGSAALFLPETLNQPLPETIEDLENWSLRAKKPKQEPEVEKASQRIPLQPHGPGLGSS
Briefly: Effect on renal transporters. The settings on record: concentrations up to 100 mM; data on file. The class given is in vitro ADME.

The next data set relates to Aβ oligomers. The conditions noted are these: 1000-fold excess of tramiprosate, IMS-MS; cited from earlier work.
A short description of data set [1]: Summary of clinical safety and tolerability in phase I SAD and MAD studies. The class given is in vivo, human. Put shortly: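 Healthy volunteers received oral ALZ-801 as capsule or tablet, fasted or fed, in single and multiple-dose placebo-controlled studies. AEs were logged from first dose to discharge and at a follow-up call, then coded with MedDRA v18.1. QTc and safety laboratory tests were monitored against withdrawal criteria. Summaries are given as cases or cases (%).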

Data set [2] can be described thus: Safety and tolerability, capsule and tablet multiple ascending dose study. The class given is in vivo, human. The procedure, abridged:
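Double-blind study; 12 per cohort randomized 3:1 to ALZ-801 or placebo. Cohort A fasted capsule: 171 mg once on day 1, twice daily days 2–7, then 256.5 mg days 8–14. Cohort D tablet 265 mg, ages 60–75, fed 30 min pre-dose: once day 1, twice daily days 2–6, once day 7. AEs recorded until follow-up call and coded by MedDRA v18.1.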

[3] abbreviates: Part 1: Cohort A, 171 and 256.5 mg capsule, fasted.
The mark [4] stands for this setting: Part 1: Cohort B, 256.5 and 340 mg capsule, fasted.
Setting [5] is: Part 1: Cohort C, 256.5 and 340 mg capsule, fed.
Where [6] appears, read: Part 2: Cohort D, 265 mg tablet, fed.
[7] abbreviates: Week 1, Cohort A 171 mg bid, capsule, fasted.
Setting [8] is: Week 1, Cohort B 256.5 mg bid, capsule, fasted.
The mark [9] stands for this setting: Week 1, Cohort C 256.5 mg bid, capsule, fed.
[10] abbreviates: Week 1, Cohort D 265 mg bid, tablet, fed.
The mark [11] stands for this setting: Week 2, Cohort A 256.5 mg qd, capsule, fasted.
[12] abbreviates: Week 2, Cohort B 340 mg qd, capsule, fasted.
Setting [13] is: Week 2, Cohort C 340 mg bid, capsule, fed.

`NCCCS(=O)(=O)O` [tramiprosate, 3-amino-1-propanesulfonic acid]: at OAT3, the “effect on renal transporter” value is listed as “no effect”. Further, the “formation of Aβ oligomers” value with Aβ oligomers is reported as “completely abrogated”.
Turning to `CC(C)[C@H](N)C(=O)NCCCS(=O)(=O)O` [ALZ-801, 3-(L-valyl) amino-1-propanesulfonic acid], the tolerability entry in data set [1] (oral, capsule or tablet, healthy volunteers) is given as “well tolerated”; in data set [2] (doses of up to 340 mg twice daily) it was “well tolerated”. The “dose-limiting toxicity or maximum tolerated dose” value in data set [1] (over 2 weeks of dosing at doses up to 342 mg twice daily) was “no dose-limiting toxicity or maximum tolerated dose (MTD) was observed; also recorded: no dose-limiting toxicity was observed”. Moreover, in data set [2] (265 mg twice daily, fed state), the “incidence of TEAEs” value is on record as “equivalent to placebo”. Further, the “total number of TEAEs” value in data set [2] (ALZ-801 dosing in the fasting state) amounted to 65. In addition, the “No. of deaths (all causes)” value in data set [2] (setting [3]), in data set [2] (setting [4]), in data set [2] (setting [5]) and in data set [2] (setting [6]) was 0 in each case. In addition, the “No. of deaths resulting from AEs” value in data set [2] (setting [3]), in data set [2] (setting [4]), in data set [2] (setting [5]) and in data set [2] (setting [6]) was 0 throughout. The “Subjects affected by SAE/exposed” value in data set [2] (setting [3]), in data set [2] (setting [4]), in data set [2] (setting [5]) and in data set [2] (setting [6]) was 0/9 throughout. Moreover, the “TEAEs: Nausea” value is on record as 3 (33.3) cases (%) in data set [2] (setting [7]); 4 (44.4) cases (%) in data set [2] (setting [8]); 5 (55.6) cases (%) in data set [2] (setting [9]); 3 (33.3) cases (%) in data set [2] (setting [10]); 3 (33.3) cases (%) in data set [2] (setting [11]); 0 cases (%) in data set [2] (setting [12]). For the same compound, in data set [2] (setting [13]), the “TEAEs: Nausea” value is listed as 0 cases (%). Besides, the “TEAEs: Vomiting” value in data set [2] (setting [7]) is 0 cases (%); in data set [2] (setting [8]), 2 (22.2) cases (%); in data set [2] (setting [9]), 2 (22.2) cases (%); in data set [2] (setting [10]), 1 (11.1) cases (%); in data set [2] (setting [11]), 0 cases (%); in data set [2] (setting [12]), 2 (22.2) cases (%). Besides, the “TEAEs: Vomiting” value in data set [2] (setting [13]) is 0 cases (%).
